Experimental data reported in ChEMBL document CHEMBL1153840, “Targeting of the Brucella suis virulence factor histidinol dehydrogenase by histidinol analogues results in inhibition of intramacrophagic multiplication of the pathogen” (Antimicrob Agents Chemother, 2007).
Activity calls are given as the source filed them. The calls are words filed in the database; no cut-off is given here.

Experiments:
[1] = test system: Brucella suis; assay: Antibacterial activity against Brucella suis 1330 assessed as reduction in bacterial growth in minimal medium after 96 hrs relative to control; format: functional
[2] = test system: THP-1; assay: Toxicity against human THP1 cells at 25 uM after 48 hrs by trypan blue exclusion method; format: cell-based; conditions: thp-1, 48 h
In short: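 Infected THP1 macrophage-like cells are stained with trypan blue at 48 h postinfection, at the drug concentrations used in the intracellular assay.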

[3] = molecular target: T1, Histidinol dehydrogenase (Brucella suis biovar 1 (strain 1330), UniProt Q8G2R2); assay: Inhibition of Brucella suis histidinol dehydrogenase
T1 sequence (Q8G2R2 whole entry): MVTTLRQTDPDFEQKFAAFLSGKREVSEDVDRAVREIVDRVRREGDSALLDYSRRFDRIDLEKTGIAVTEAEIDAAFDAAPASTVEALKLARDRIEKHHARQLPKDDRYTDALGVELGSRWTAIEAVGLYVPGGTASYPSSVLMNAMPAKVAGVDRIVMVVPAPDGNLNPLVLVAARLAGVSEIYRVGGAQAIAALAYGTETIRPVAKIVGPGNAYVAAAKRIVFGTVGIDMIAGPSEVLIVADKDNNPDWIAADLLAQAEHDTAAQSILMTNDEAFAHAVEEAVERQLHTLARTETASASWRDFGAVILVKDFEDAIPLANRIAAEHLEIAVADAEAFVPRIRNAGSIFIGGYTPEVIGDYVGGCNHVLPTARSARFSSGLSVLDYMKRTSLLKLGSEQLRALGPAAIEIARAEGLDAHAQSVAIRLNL

[4] = test system: Brucella suis; assay: Antibacterial activity against Brucella suis 1330 in minimal medium at 100 uM after 96 hrs; format: functional, organism-based
[5] = test system: Brucella suis; assay: Antibacterial activity against Brucella suis 1330 assessed as reduction in bacterial intramacrophagic multiplication in human THP1 cells at 25 uM treated 90 mins postinfection measured 24 hrs postinfection relative to control; format: functional, THP-1
[6] = test system: Brucella suis; assay: Antibacterial activity against Brucella suis 1330 in minimal medium after 96 hrs; format: functional, organism-based
[7] = test system: Brucella suis; assay: Inhibition of intracellular replication of Brucella suis 1330 in human THP1 cells assessed as reduction in number of viable intracellular bacteria at 25 uM treated 90 mins postinfection measured 24 hrs postinfection relative to control; format: functional, organism-based; conditions: THP-1
[8] = test system: Brucella suis; assay: Growth inhibition of Brucella suis 1330 in minimal medium devoid of 1 mM histidine at 100 uM after 96 hrs; format: functional, organism-based
[9] = test system: Brucella suis; assay: Growth inhibition of Brucella suis 1330 in minimal medium containing 1 mM histidine at 100 uM after 96 hrs; format: functional, organism-based

SMILES | fold change (FC) [1] | Activity [2] | IC50 [3] | inhibition [4] | fold change (FC) [5] | inhibition [6] | Activity [7] | Activity [8] | Activity [9]
Cl.Cl.N[C@@H](Cc1c[nH]cn1)C(=O)Cc1ccc(Cl)cc1 | 12 | Non-toxic | 6 nM | Active | 50 | Dose-dependent effect | Active | – | –
Cl.Cl.N[C@@H](Cc1c[nH]cn1)C(=O)Cc1ccc2c(c1)OCO2 | 12 | – | 6 nM | – | – | – | – | – | –
Cl.Cl.N[C@@H](Cc1c[nH]cn1)C(=O)Cc1ccccc1 | 12 | – | 6 nM | – | – | – | – | – | –
Cl.Cl.N[C@@H](Cc1c[nH]cn1)C(=O)Cc1ccc(Oc2ccccc2)cc1 | 12 | – | 6 nM | – | – | – | – | – | –
COc1ccc(CC(=O)[C@@H](N)Cc2c[nH]cn2)cc1.Cl.Cl | 12 | – | 6 nM | – | – | – | – | – | –
Cl.Cl.N[C@@H](Cc1c[nH]cn1)C(=O)Cc1ccc(F)cc1F | 12 | – | 6 nM | – | – | – | – | – | –
Cl.Cl.N[C@@H](Cc1c[nH]cn1)C(=O)Cc1ccc(F)cc1 | 12 | – | 6 nM | Active | – | – | – | – | –
Cl.Cl.N[C@@H](Cc1c[nH]cn1)C(=O)Cc1cccc2ccccc12 | 12 | – | 6 nM | – | – | – | – | – | –
Cl.Cl.N[C@@H](Cc1c[nH]cn1)C(=O)Cc1ccc(Br)cc1 | 12 | Non-toxic | – | Active | 50 | Dose-dependent effect | Active | – | –
Cl.Cl.N[C@@H](Cc1c[nH]cn1)C(=O)Cc1ccc(OCc2ccccc2)cc1 | 12 | – | – | – | – | – | Active | – | –
Cl.Cl.N[C@@H](Cc1c[nH]cn1)C(=O)Cc1ccc(-c2ccccc2)cc1 | 12 | Non-toxic | 6 nM | Active | 50 | Dose-dependent effect | Active | Active | inactive
Cc1ccc(CC(=O)[C@@H](N)Cc2c[nH]cn2)cc1.Cl.Cl | 12 | – | 6 nM | – | – | – | – | – | –
Cl.Cl.N[C@@H](Cc1c[nH]cn1)C(=O)Cc1ccc2ccccc2c1 | 12 | Non-toxic | 6 nM | Active | 50 | Dose-dependent effect | Active | – | –
Cl.Cl.N[C@@H](Cc1c[nH]cn1)C(=O)Cc1c(F)c(F)c(F)c(F)c1F | 12 | – | 6 nM | – | – | – | – | – | –
Cl.Cl.N[C@@H](Cc1c[nH]cn1)C(=O)Cc1ccc(Cl)c(Cl)c1 | 12 | – | 6 nM | – | – | – | – | – | –
